Screens from PubChem BioAssay.
A selection: hits, their analogues and other compounds. The true share with any hit is near 4.6%.
OX1R antag-1 = antagonists of human orexin 1 receptor (OX1R); O43613; OX1R-expressing cells, FRET antagonist read-out; inhibition, % at 6.6 µM; hit rate 1.8% among 330,000; in the data active = inhibition mostly above about 38%, no sharp cut-off; inactive = mostly below about 40%;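 also: 0% = agonist challenge alone and 100% = reference antagonist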
Target sequence (O43613 whole entry, looked up): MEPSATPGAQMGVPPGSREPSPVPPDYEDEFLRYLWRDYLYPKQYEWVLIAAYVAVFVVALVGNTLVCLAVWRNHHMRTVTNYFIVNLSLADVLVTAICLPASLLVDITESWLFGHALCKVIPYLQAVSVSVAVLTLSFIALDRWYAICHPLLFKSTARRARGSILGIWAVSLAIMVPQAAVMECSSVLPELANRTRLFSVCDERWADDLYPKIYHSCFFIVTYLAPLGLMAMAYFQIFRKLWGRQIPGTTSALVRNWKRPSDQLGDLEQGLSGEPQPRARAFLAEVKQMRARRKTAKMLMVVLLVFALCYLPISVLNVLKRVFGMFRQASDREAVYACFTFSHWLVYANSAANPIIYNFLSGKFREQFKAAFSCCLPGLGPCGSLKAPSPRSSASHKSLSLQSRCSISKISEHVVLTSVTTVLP
TAAR1 antagonist = antagonists of human TAAR1; Q96RJ0; CHO RD-HGA16 TAAR1, Fluo-8 calcium fluorescence, antagonist; inhibition, % at 3 µM; hit rate 1.5% among 360,000; AID 624466;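 active = inhibition above a per-plate cutoff, the mean inhibition of test compounds on that plate plus 3 SD, cut at about 49% in these data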;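 also: 0% = DMSO plus EC80 beta-PEA response and 100% = DMSO alone without agonist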
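Test system – hTAAR1-expressing CHO RD-HGA16 cells, Gα16-coupled · Also added – β-PEA at EC80 concentration, post-compound challenge · Compound – 3 µM, single point · Incubation – dye loading 75 min at 37 °C, then 30 min room temperature · Measured by – Fluo-8 intracellular calcium dye fluorescence, real-time kinetic reads · Benchmarks – vehicle and agonist controls · Replicates – singlicate, one well per test compound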
TAAR1 agonist = agonists of human TAAR1; AID 624467; hit rate 0.99% among 360,000; CHO RD-HGA16 TAAR1, Fluo-8 calcium fluorescence; vehicle wells 0%, saturating PEA agonist 100%; activation, % at 3 µM;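 active = activation above the mean activation of all test compounds in the run plus 3 SD, cut at about 38% in these data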
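Assay system: CHO-derived RD-HGA16 cells with stable Gα16 and human TAAR1; timing: 17-24 h seeding, 75 min 37 °C dye, 30 min RT; read-out: % activation from peak over basal fluorescence ratio, DMSO-to-PEA scaled; measured by: kinetic Fluo-8 calcium fluorescence; benchmarks: low control DMSO, high control PEA (EC100); doses: 3 µM single concentration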
GPR7 antag = human neuropeptides B/W receptor 1 antagonism; GPR7-expressing cells, fluorescence antagonist assay; inhibition, % at 4.4 µM; hit rate 1.1% among 290,000; AID 1861; in the data active = inhibition above about 16%, passing the limit was not always enough;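 also: cells stimulated with the agonist NPW; 0% = agonist with vehicle and 100% = vehicle without agonist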
Target sequence (P48145 whole entry, looked up): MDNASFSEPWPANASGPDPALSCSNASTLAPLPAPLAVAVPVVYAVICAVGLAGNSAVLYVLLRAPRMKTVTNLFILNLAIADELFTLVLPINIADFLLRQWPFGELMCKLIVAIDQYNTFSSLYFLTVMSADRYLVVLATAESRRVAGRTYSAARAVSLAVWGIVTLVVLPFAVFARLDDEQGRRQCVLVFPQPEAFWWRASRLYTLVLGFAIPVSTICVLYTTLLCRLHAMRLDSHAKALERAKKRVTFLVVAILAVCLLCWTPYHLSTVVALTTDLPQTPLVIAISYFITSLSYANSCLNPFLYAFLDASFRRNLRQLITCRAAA
CHO parental Ca = counter-screen: ATP calcium response change in parental CHO cells; parental CHO-K1, ATP-induced calcium, Fluo-8 fluorescence; inhibition, % at 5.6 µM; hit rate 0.63% among 330,000;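 active = inhibition above that plate's mean sample inhibition plus 3 SD, cut at about 26% in these data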;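 also: 0% = ATP-challenged DMSO wells and 100% = DMSO wells without ATP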
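Material: Parental CHO cells | Reagent: ATP | Compound dosing: Single nominal dose of 5.6 µM per compound | Detection: Intracellular calcium via Fluo-8 no-wash fluorescent dye | Read-out: % inhibition of ATP-induced calcium mobilization | Benchmarks: Low control ATP plus DMSO, high control DMSO only | Replicates: Singlicate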
OX1R antag-2 = blocks the human orexin 1 receptor; AID 434989; CHO/OX1R cells, Fluo-8 calcium fluorescence, orexin A; inhibition, % at 5 µM; hit rate 0.43% among 330,000; O43613;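 active = inhibition above its plate's threshold, mean inhibition of all tested compounds on the plate plus 3 SD, cut at about 37% in these data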;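 also: 0% = orexin A challenge wells and 100% = SB-334867-A antagonist wells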
OX1R HTRF conf = confirmation of human orexin 1 receptor antagonists, HTRF format. hit rate 49% among 1,800. OX1R-expressing cells, HTRF antagonist assay. inhibition, % at 6.6 µM. shares compounds with OX1R antag-1; in the data active = inhibition above about 55%;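 also: CHO cells expressing OX1R stimulated with orexin A at about EC80; 0% = agonist challenge alone and 100% = reference antagonist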
CHO-K1 HTRF cnt = signal in parental CHO-K1 cells, OX1R antagonist counter-screen; HTRF counterscreen; shares compounds with OX1R antag-1; hit rate 48% among 1,800; inhibition, % at 6.6 µM; in the data active = inhibition above about 17%;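 also: 0% = agonist challenge with vehicle and 100% = vehicle alone without agonist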
nonsel antag count = nonselective antagonism, TAAR1 counter-screen; hit rate 77% among 2,400; inhibition, % at 3 µM; counterscreen cell line, calcium fluorescence, antagonist mode; shares compounds with TAAR1 antagonist; in the data active = inhibition above about 22%;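 also: CHO-Ga16 host cells stimulated with ATP at an EC80 level; 0% = agonist EC80 plus vehicle and 100% = vehicle without agonist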
TAAR1 ant conf = human TAAR1 antagonism, confirmed. shares compounds with TAAR1 antagonist. TAAR1-expressing cells, fluorescence antagonist read-out. inhibition, % at 3 µM. hit rate 40% among 2,400; in the data active = inhibition above about 49%;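 also: CHO-Ga16 host cells challenged with agonist PEA near its EC80; 0% = agonist at EC80 plus vehicle and 100% = vehicle with no agonist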
Ga16 ag counter-1 = counter-screen for TAAR1 antagonists: nonselective Ga16 agonists. shares compounds with TAAR1 antagonist. activation, % at 3 µM. Ga16-expressing cells, calcium fluorescence, agonist counterscreen. hit rate 18% among 2,400; in the data active = activation above about 12%;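 also: 0% = vehicle wells and 100% = saturating stimulus response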
TAAR1 ag count = activates human TAAR1 in antagonist counter-screen | shares compounds with TAAR1 antagonist | AID 651955 | hit rate 2% among 2,400 | activation, % at 3 µM | hTAAR1 cell line, fluorescence activation, agonist mode; in the data active = activation above about 37%;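 also: CHO cells stably expressing TAAR1 with calcium dye readout; 0% = DMSO vehicle and 100% = full agonist response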
TAAR1 ag conf = human TAAR1 agonism, confirmed. shares compounds with TAAR1 agonist. hit rate 82% among 2,400. CHO RD-HGA16 TAAR1, Fluo-8 calcium fluorescence; scaled: DMSO 0%, maximal phenethylamine 100%. activation, % at 3 µM;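 active = activation above a cutoff set at the run's mean compound activation plus 3 SD, cut at about 39% in these data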
Ga16 ag counter-2 = nonselective agonism, TAAR1 counter-screen. shares compounds with TAAR1 agonist. CHO-Ga16 parental, Fluo-8 calcium fluorescence; normalized to maximal ATP response, DMSO zero. activation, % at 3 µM. hit rate 50% among 2,400. AID 651787;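 active = activation above the run cutoff, the mean activation over all tested wells plus 3 SD, cut at about 12% in these data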;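 also: 0% = DMSO wells and 100% = maximal ATP response on the peak over basal ratio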
TAAR1 desensitize = human TAAR1 agonist that also desensitizes the receptor; hit rate 46% among 2,400; CHO RD-HGA16 hTAAR1, Fluo-8 calcium, beta-PEA response inhibition; shares compounds with TAAR1 agonist; AID 651951; inhibition, % at 3 µM;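 active = inhibition above the run cutoff, the mean inhibition of all test compounds plus 3 SD, cut at about 49% in these data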;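 also: beta-PEA stimulus applied at its EC80; loss of beta-PEA calcium signal after compound pretreatment read as receptor desensitization; 0% = DMSO with beta-PEA at EC80 and 100% = DMSO alone without agonist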
Ga16 antag count = counter-screen for TAAR1 agonists: nonselective Ga16 antagonists; inhibition, % at 3 µM; CHO-Ga16 ATP-induced calcium, Fluo-8 fluorescence; hit rate 39% among 2,400; shares compounds with TAAR1 agonist; AID 651952;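 active = inhibition above the plate's mean compound inhibition plus 3 SD, computed per plate, cut at about 22% in these data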;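 also: 0% = EC80 ATP with DMSO and 100% = DMSO wells without ATP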
* hit, by the source's call; . = not tested or not shown; ! = not active in a repeat.

SMILES	OX1R antag-1	TAAR1 antagonist	TAAR1 agonist	GPR7 antag	CHO parental Ca	OX1R antag-2	OX1R HTRF conf	CHO-K1 HTRF cnt	nonsel antag count	TAAR1 ant conf	Ga16 ag counter-1	TAAR1 ag count	others
O=C(CSc1n[nH]c(-c2ccccc2)n1)NC(=O)NCc1ccco1	82*	.	.	-2	-10	-13	47	4	.	.	.	.	Ga16 ag counter-2=1;Ga16 antag count=-4
COc1ccc(Cl)cc1N(CC(=O)NCCSc1ccccn1)S(=O)(=O)c1ccccc1	79*	58*	11	0	-13	10	80*	8	16	32	5	6
O=C(NCCc1ccc(F)cc1)C(=O)NCC1CCCN1S(=O)(=O)c1ccccc1 (centres undefined)	58*	65*	16	.	-24	4	.	.	27*	51*	10	14
N#C/C(=C/c1cn[nH]c1-c1cccc(Br)c1)C(=O)O	16	-2	71*	-12	7	-11	.	.	.	.	.	.	TAAR1 ag conf=112*;Ga16 ag counter-2=52*;TAAR1 desensitize=25;Ga16 antag count=4
NC(=O)CC(NC(=O)Cc1ccc(Cl)cc1)c1ccc(NCCc2ccccc2F)c([N+](=O)[O-])c1 (centres undefined)	9	.	.	.	-7	0	.	.	.	.	.	.	Ga16 ag counter-2=3;Ga16 antag count=5
CS(=O)(=O)NNC(=O)C1Cc2c(ccc3ccccc23)O1 (centres undefined)	13	-18	1	-10	-1	-8	.	.	.	.	.	.
COc1ccc(OCC(=O)N2CCN(S(=O)(=O)c3ccc(Cl)cc3)CC2)cc1	-1	7	5	23	-14	-8	.	.	.	.	.	.
CCOc1ccc(/C=C2\SC(=S)N(NS(=O)(=O)c3ccccc3)C2=O)cc1OC	78*	75*	5	-2	2	-6	43	24*	23*	53*	4	2
COc1ccc(NC2CCCN(Cc3cccc4cnccc34)C2)cc1OC (centres undefined)	23	8	1	-7	-20	-29	.	.	.	.	.	.
Cc1cc(SCC(=O)NC2(C#N)CCCCC2)nc2c(C)cccc12	20	-19	0	.	-9	-30	.	.	.	.	.	.
Oc1c(C(c2ccccc2)N2CCc3ccccc3C2)sc2ncnn12 (centres undefined)	5	-13	65*	-10	0	-11	.	.	.	.	.	.	TAAR1 ag conf=61*;Ga16 ag counter-2=0;TAAR1 desensitize=26;Ga16 antag count=12
Cc1ccccc1CN1CCNC1=O	11	-3	1	-16	-4	-7	.	.	.	.	.	.
COc1cc(OC)cc(C(=O)Nc2ccc(-c3nc4ccccc4o3)cc2)c1	86*	64*	14	-15	-14	12	25	7	26*	31	2	-1
O=C(Nc1ccc(Cl)c(C(F)(F)F)c1)C(=O)N1CCCCC1	18	-1	9	7	-10	10	.	.	.	.	.	.
Cc1ccc(NS(=O)(=O)c2ccc3c(c2)CCC(=O)N3)cc1C	22	103*!	3	-5	10	-19	.	.	5	7	2	5
O=S(=O)(NCCc1csc(-c2ccccc2)n1)c1ccc2c(c1)OCCO2	83*	34	94*	-7	-14	13	64*	1	.	.	.	.	TAAR1 ag conf=62*;Ga16 ag counter-2=43*;TAAR1 desensitize=32;Ga16 antag count=24*
CCOC(=O)c1nn(-c2cc(C(=O)OC)cc(C(=O)OC)c2)cc1O	3	7	4	-10	-5	0	.	.	.	.	.	.
O=C(Oc1ccc(Br)cc1C(=S)N1CCCC1)c1ccccc1F	18	57*	94*	-2	-15	-12	.	.	.	.	.	.	TAAR1 ag conf=-3;Ga16 ag counter-2=3;TAAR1 desensitize=8;Ga16 antag count=7
O=Nc1c(-c2c(O)[nH]c3cc(Br)ccc23)[nH]c2ccccc12	98*	50*	-3	0	-20	-14	79*	26*	21	33	-1	-4
Cc1ccc(NC(=S)N/N=C2\CCCCC2C)cc1 (centres undefined)	8	12	-2	-9	-12	-23	.	.	.	.	.	.
CN1CCN(c2ncnc3sc(-c4ccccc4)cc23)CC1	8	11	2	0	-17	-18	.	.	.	.	.	.
O=C(N/C=C/c1ccccc1)c1ccccc1	22	1	9	.	-24	-2	.	.	.	.	.	.
COc1ccc(C(CCN2CCOCC2)c2c(O)cc(OC)cc2OC)cc1 (centres undefined)	10	11	4	.	-12	-26	.	.	.	.	.	.
CCOC(=O)c1c(C)[nH]c(C(=O)OCC(=O)Nc2sccc2C(N)=O)c1C	99*	72*	19	.	22	17	64*	12	39*	53*	17*	17
C[C@@H]1COc2cccc(N3CCCCC3)c2S(=O)(=O)N1	.	-4	0	.	.	.	.	.	.	.	.	.
O=C(Nc1cccc(-c2nc3ncccc3o2)c1)c1cc2ccccc2o1	105*	61*	16	-9	-35	1	92*	19*	28*	49*	6	7
COC(=O)c1sc(N)c(C(=O)OC)c1Cn1ncc(Cl)c(Cl)c1=O	-8	-5	6	-1	-12	-11	.	.	.	.	.	.
COc1ccccc1/C=C/CN1CCC(n2nccc2NC(=O)C2CC2)CC1	35	2	0	-15	-23	-18	.	.	.	.	.	.
O=C1CCN2C=Nc3cccc4ccc1c2c34	92*	32	109*	2	27	22	42	19*	.	.	.	.	TAAR1 ag conf=31;Ga16 ag counter-2=36*;TAAR1 desensitize=25;Ga16 antag count=20
Cc1ccc(C)c(OCC(=O)Nc2ccccc2C(=O)NC2CC2)c1	.	-4	2	3	.	.	.	.	.	.	.	.
